From ChEMBL document CHEMBL3763151, “Antinociceptive Grayanoids from the Roots of Rhododendron molle” (J Nat Prod, 2015) come the findings set out here.

Calls of active or inactive are those of the source.

The subject of data set [1] is Mus musculus. The experiment in a line: Antinociceptive activity in ip dosed Kunming mouse model of acute pain assessed as inhibition of acetic acid-induced writhes administered 30 mins prior to acetic acid challenge measured for 30 mins. Type of data set: functional. As to conditions: for ED50: read-out: ID50 (the source's name). The method, boiled down:
(§1)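 Acetic acid-induced writhing in mice after ip dosing, with a vehicle-injected group for comparison. Reported as mean ± SEM of 12 mice per group. Significance vs vehicle by one-way ANOVA followed by Bonferroni test.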

Data set [2] concerns Mus musculus. The experiment in a line: Antinociceptive activity in Kunming mouse model of acute pain assessed as inhibition of acetic acid-induced writhes at 0.08 mg/kg, ip administered 30 mins prior to acetic acid challenge measured for 30 mins in presence of nonselective opioid antagonist naloxone. Type of data set: functional, organism-based.
Data set [3] relates to Mus musculus. The experiment in a line: Antinociceptive activity in Kunming mouse model of acute pain assessed as inhibition of acetic acid-induced writhes at 0.08 mg/kg, ip administered 30 mins prior to acetic acid challenge measured for 30 mins relative to control. Type of data set: functional. The method, boiled down:
as §1

Data set [4] has as its system Mus musculus. The experiment in a line: Antinociceptive activity in po dosed Kunming mouse model of STZ-induced diabetic neuropathy pain assessed as complete reversal of mechanical hyperalgesia. Type of data set: functional, organism-based. The gist of the method: (§2)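 Streptozotocin-diabetic mice with mechanical hyperalgesia were dosed orally (n = 8), with vehicle and gabapentin groups for comparison. Data are mean ± SEM. Significance vs vehicle by one-way ANOVA followed by Bonferroni test.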

Data set [5] relates to Mus musculus. The experiment in a line: Antinociceptive activity in Kunming mouse model of STZ-induced diabetic neuropathy pain assessed as increase in paw withdrawal mechanical threshold at 0.2 to 0.4 mg/kg, po relative to gabapentin. The class given is functional. The method, boiled down: as §2
The test system of data set [6] is Mus musculus. The data set is described as follows: Toxicity in ip dosed Kunming mouse by Karber's method. Type of data set: organism-based. Particulars: in vivo.
A short description of data set [7]: Selectivity index, ratio of LD50 for toxicity in Kunming mouse to ID50 for antinociceptive activity in Kunming mouse model of acute pain. Type of data set: organism-based. Particulars: in vivo, read-out: Selectivity Index.
Data set [8] has as its system Mus musculus. The experiment in a line: Antinociceptive activity in ip dosed Kunming mouse model of formalin-induced pain assessed as reduction of time spent in licking in phase 1 administered 30 mins before formalin injection measured for 5 mins. The class given is functional, organism-based. The method, boiled down: (§3)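 Formalin test scored in phase I and phase II after ip dosing, against a vehicle group (n = 10). Control drugs used: morphine and ibuprofen. Data are mean ± SEM. Significance vs vehicle by one-way ANOVA followed by Bonferroni test.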

Data set [9] relates to Mus musculus. The experiment in a line: Antinociceptive activity in ip dosed Kunming mouse model of formalin-induced pain assessed as reduction of time spent in licking in phase 2 administered 30 mins before formalin injection measured for 15 to 30 mins. The class given is functional, organism-based. The gist of the method: as §3
Data set [10] relates to Mus musculus. The data set is described as follows: Antinociceptive activity in Kunming mouse assessed as increase in licking latency time at 0.08 mg/kg, ip by hot plate test. The class given is functional, organism-based. (Thermal pain tests record how soon the animal reacts.)
Data set [11] has as its system Mus musculus. The data set is described as follows: Antinociceptive activity in Kunming mouse model of formalin-induced pain assessed as reduction of time spent in licking in phase 1 at 60 mg/kg, ip administered 30 mins before formalin injection measured for 5 mins. Type of data set: functional, organism-based. The method, boiled down:
(§4)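 Formalin test in mice with phases I and II scored separately. Compounds given ip, n = 10 per group. Data are mean ± SEM, compared with the vehicle group by one-way ANOVA followed by the Bonferroni test.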

For data set [12], the system named is Mus musculus. The experiment in a line: Antinociceptive activity in Kunming mouse model of formalin-induced pain assessed as reduction of time spent in licking in phase 2 at 60 mg/kg, ip administered 30 mins before formalin injection measured after 15 mins up to 30 mins. The class given is functional, organism-based. The method, boiled down: as §4
In data set [13] the test system is Mus musculus. The data set is described as follows: Antinociceptive activity in Kunming mouse model of acute pain assessed as inhibition of acetic acid-induced writhes at 5 mg/kg, ip administered 30 mins prior to acetic acid challenge measured for 30 mins. The class given is functional, organism-based. The method, boiled down: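 Acute-pain model in mice: compounds given ip, and writhing counted against vehicle-injected mice.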

Data set [14] has as its system Mus musculus. The data set is described as follows: Antinociceptive activity in Kunming mouse model of acute pain assessed as inhibition of acetic acid-induced writhes at 0.8 mg/kg, ip administered 30 mins prior to acetic acid challenge measured for 30 mins in presence of nonselective opioid antagonist naloxone. Type of data set: functional, organism-based.
The test system of data set [15] is Mus musculus. The experiment in a line: Antinociceptive activity in Kunming mouse model of formalin-induced pain assessed as reduction of time spent in licking in phase 1 at 2 mg/kg, ip administered 30 mins before formalin injection measured for 5 mins. Type of data set: functional, organism-based. The gist of the method:
as §3

Data set [16] relates to Mus musculus. The data set is described as follows: Antinociceptive activity in Kunming mouse model of formalin-induced pain assessed as reduction of time spent in licking in phase 2 at 2 mg/kg, ip administered 30 mins before formalin injection measured after 15 mins up to 30 mins. Type of data set: functional, organism-based. The method, boiled down:
as §3

Data set [17] relates to Mus musculus. The experiment in a line: Antinociceptive activity in Kunming mouse model of STZ-induced diabetic neuropathy pain assessed as increase in paw withdrawal mechanical threshold at 50 mg/kg, po. Type of data set: functional, organism-based. The gist of the method: as §2
Data set [18] concerns Mus musculus. The experiment in a line: Antinociceptive activity in Kunming mouse assessed as increase in licking latency time at 0.02 to 0.08 mg/kg, ip by hot plate test. Type of data set: functional, organism-based.

What is called inhibition in vivo is how much of the control response was suppressed. Usually LD50 stands for the dose expected to kill half of the subjects tested. High values mean a less toxic substance, low ones a more toxic substance.

Take `CC1(C)[C@H]2O[C@H]2[C@H]2[C@](C)(O)[C@@H]3CC[C@@H]4[C@@H](O)[C@@]3(C[C@@H](O)[C@@]21O)C[C@@]4(C)O`: the inhibition entry with Mus musculus [1] is “Dose-dependent effect”. In the data set with Mus musculus [1], the ED50 is 0.0469 mg/kg. Also, in the data set on Mus musculus [2], the inhibition entry is “Active”. The inhibition in vivo at 0.08 mg/kg in the data set with Mus musculus [3] was found to be 73.7%. The Activity entry in the data set on Mus musculus [4], with Mus musculus [8] and with Mus musculus [9] was “Dose-dependent effect” in each case. For the same compound, in the data set with Mus musculus [5], the “fold change (FC)” value is reported as 100. The same compound displayed an LD50 in the data set with Mus musculus [6] of 0.271 mg/kg. Further, the selectivity ratio in [7] was 5.8. Further, the outcome in the data set with Mus musculus [10] was Active.
With `CC(C)Cc1ccc(C(C)C(=O)O)cc1` (stereo not drawn), in the data set with Mus musculus [11], the outcome was inactive. The result with Mus musculus [12] was Active.
Regarding `C=C1C[C@@]23C[C@@H](O)[C@@]4(O)[C@H](C(=C)[C@@H]2CC[C@@H]1[C@H]3O)[C@@H](O)[C@H](O)C4(C)C`, the inhibition result in the data set with Mus musculus [13] was “inactive”.
`C=C1[C@@H]2CC[C@@H]3C[C@@]2(C[C@@H](O)[C@@]2(O)[C@@H]1[C@H](O)[C@H](O)C2(C)C)C[C@@]3(C)O`: the inhibition result in the data set with Mus musculus [13] was “Active”.
Still for that read-out and setting: under `C=C1[C@@H]2[C@@H](O)[C@H](O)C(C)(C)[C@@]2(O)[C@H](O)C[C@]23C[C@@](C)(O)[C@H](CC[C@@H]12)[C@H]3O` stands “inactive”; under `CC1(C)[C@H]2O[C@H]2[C@H]2[C@](C)(O)[C@@H]3C[C@@H](O)[C@@H]4[C@@H](O)[C@@]3(C[C@@H](O)[C@@]21O)C[C@@]4(C)O`, “Active”.
Still for that read-out and setting: under `CC1(C)[C@@H](O)[C@@H](O)[C@@H]2[C@@](C)(O)[C@@H]3CC[C@@H]4[C@@H](O)[C@@]3(C[C@@H](O)[C@@]21O)C[C@@]4(C)O` stands “Active”.
As to `CN1CC[C@]23c4c5ccc(O)c4O[C@H]2[C@@H](O)C=C[C@H]3[C@H]1C5` [MORPHINE], in the data set on Mus musculus [1], the ED50 stood at 0.343 mg/kg. Further, in the data set with Mus musculus [14], the inhibition result is “inactive”. Besides, the outcome in the data set on Mus musculus [15] and in the data set with Mus musculus [16] was Active.
Turning to `CC1(C)[C@@H](O[C@@H]2O[C@H](CO)[C@@H](O)[C@H](O)[C@H]2O)[C@H](O)[C@H]2[C@](C)(O)[C@@H]3CC[C@@H]4[C@@H](O)[C@@]3(C[C@@H](O)[C@@]21O)C[C@@]4(C)O`, in the data set with Mus musculus [13], the inhibition result is “Active”.
The same measure, in the same setting: the value for `C=C1[C@@H]2[C@H](O)[C@H](O[C@@H]3O[C@H](CO)[C@@H](O)[C@H](O)[C@H]3O)C(C)(C)[C@@]2(O)[C@H](O)C[C@]23C[C@@](C)(O)[C@H](CC[C@@H]12)[C@H]3O` was “inactive”.
On to `C=C1[C@@H]2[C@@H](O)[C@H](O[C@@H]3O[C@H](CO)[C@@H](O)[C@H](O)[C@H]3O)C(C)(C)[C@@]2(O)[C@H](O)C[C@]23C[C@@](C)(O)[C@H](CC[C@@H]12)[C@H]3O`, for which the inhibition entry with Mus musculus [13] is “inactive”.
For `NCC1(CC(=O)O)CCCCC1`, in the data set on Mus musculus [17], the outcome was Active.
On to `CC1(C)[C@@H](O[C@@H]2O[C@H](CO)[C@@H](O)[C@H](O)[C@H]2O)[C@@H](O)[C@H]2[C@](C)(O)[C@@H]3CC[C@@H]4[C@@H](O)[C@@]3(C[C@@H](O)[C@@]21O)C[C@@]4(C)O`, for which the inhibition result with Mus musculus [13] was “inactive”.
In the case of `C=C1[C@@H]2CC[C@@H]3[C@@H](O)[C@@]2(C[C@@H](O)[C@@]2(O)[C@H]1C[C@H](O)C2(C)C)C[C@@]3(C)O`, the inhibition result with Mus musculus [13] is “Active”.
On the same count and under the same terms, under `CC1(C)[C@@H](O[C@@H]2O[C@H](CO)[C@@H](O)[C@H](O)[C@H]2O)[C@@H](O)[C@@H]2[C@@](C)(O)[C@@H]3CC[C@@H]4C[C@@]3(C[C@@H](O)[C@@]21O)C[C@@]4(C)O` stands “Active”.
As for `CC1(C)[C@@H](O)C[C@H]2[C@](C)(O)[C@@H]3CC[C@@H]4[C@@H](O)[C@@]3(C[C@@H](O)[C@@]21O)C[C@@]4(C)O` [GRAYANOTOXIN III], the inhibition in vivo at 0.08 mg/kg in the data set with Mus musculus [3] is 55.6%.
Turning to `CC1(C)[C@@H](O)[C@H](O)[C@H]2[C@](C)(O)[C@@H]3CC[C@@H]4[C@@H](O)[C@@]3(C[C@@H](O)[C@@]21O)C[C@@]4(C)O`, the inhibition result in the data set with Mus musculus [1] was “Dose-dependent effect”. For the same compound, the ED50 in the data set with Mus musculus [1] was 0.0727 mg/kg. Moreover, in the data set on Mus musculus [2], the inhibition result was “Active”. For the same compound, the inhibition in vivo at 0.08 mg/kg with Mus musculus [3] is 64.2%. The Activity result with Mus musculus [4], in the data set on Mus musculus [8] and in the data set with Mus musculus [9] was “Dose-dependent effect” throughout. In addition, the “fold change (FC)” value in the data set with Mus musculus [5] is listed as 100. The LD50 in the data set with Mus musculus [6] worked out at 1.791 mg/kg. For the same compound, in data set [7], the selectivity ratio stood at 24.6. Moreover, the outcome in the data set with Mus musculus [18] was inactive.
For `CC1=C2CC[C@@H]3[C@@H](O)[C@@]2(C[C@@H](O)[C@@]2(O)[C@H]1[C@@H](O)[C@H](O)C2(C)C)C[C@@]3(C)O`, the inhibition result in the data set on Mus musculus [13] is “inactive”.
For the compound `C=C1[C@@H]2[C@H](O)[C@H](O)C(C)(C)[C@@]2(O)[C@H](O)C[C@]23C=C(C)[C@H](CC[C@@H]12)[C@H]3O`, the inhibition entry with Mus musculus [13] was “inactive”.
